We go through seven compounds from ChEMBL document CHEMBL4665845, “CRISPR-Cas9 Genome-Wide Knockout Screen Identifies Mechanism of Selective Activity of Dehydrofalcarinol in Mesenchymal Stem-like Triple-Negative Breast Cancer Cells” (2020).

Calls of active or inactive are those of the source. The calls are words filed in the database; no cut-off is given here.

Test [1] concerns MDA-MB-231. Description: Growth inhibition of human MDA-MB-231 cells after 48 hrs by SRB assay. In kind it is functional. The method, boiled down:
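Cells were exposed to compound for 48 h, and growth was read by sulforhodamine B staining. TGI (total growth inhibition concentration, μM) was taken from concentration–response curves, n = 3, means ± SEM. MDA-MB-231 cells were grown in IMEM with 10% FBS at 37 °C in 5% CO2.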

The test system of test [2] is BT-549. Briefly: Growth inhibition of human BT-549 cells after 48 hrs by SRB assay. In kind it is functional. In general terms: The SRB assay estimates cell density from bound dye.
Test [3] is filed under the species Homo sapiens. Briefly: Selectivity index, ratio of TGI for growth inhibitor of human BT-549 to TGI for growth inhibitor of human MDA-MB-231. In kind it is functional.
Test [4] deals with MDA-MB-231. Briefly: Cytotoxicity against human MDA-MB-231 cells harboring CRISPR/Cas9 assessed as reduction in cell viability at 300 nM by SRB assay. In kind it is functional, cell-based.
Test [5] deals with TC-32. Briefly: Antiproliferative activity against human TC-32 cells assessed as reduction in cell viability after 48 hrs by SRB assay. In kind it is functional, cell-based.
The test system of test [6] is SK-ES1. Description: Antiproliferative activity against human SK-ES1 cells assessed as reduction in cell viability after 48 hrs by SRB assay. In kind it is functional, cell-based.
Test [7] relates to MDA-MB-231. Briefly: Induction of cell cycle arret in human MDA-MB-231 cells assessed as G2/M phase accumulation at LC50 concentration after 18 hrs by Krishan's staining based cell analyzer method. The class given is functional. The method, boiled down:
(§1)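 MDA-MB-231 cells were treated at the LC50 concentration for 18 h, and cell cycle distribution was then assessed.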

Test [8] has as its system MDA-MB-231. Description: Induction of cell cycle arret in human MDA-MB-231 cells assessed as G1 phase accumulation at LC50 concentration after 18 hrs by Krishan's staining based cell analyzer method. The class given is functional. The method, boiled down:
as §1

Test [9] has as its system MDA-MB-231. Briefly: Induction of cell cycle arret in human MDA-MB-231 cells assessed as S phase accumulation at LC50 concentration after 18 hrs by Krishan's staining based cell analyzer method. In kind it is functional. The method, boiled down:
as §1

The target of test [10] is Ribosomal protein S6 kinase beta-1 (Homo sapiens) (UniProt P23443). Briefly: Inhibition of phosphorylation of P70S6K at T389 residue in human MDA-MB-231 cells at 300 nM preincubated for 6 hrs followed FBS-stimulation and measured after 0.25 to 2 hrs by immunoblotting analysis. The class given is cell-based. To be noted: time hrs <=8. Background: A western blot detects proteins with antibodies after separation by electrophoresis.

The subject of test [11] is MDA-MB-231. Briefly: Effect on P70S6K regulation in human MDA-MB-231 cells at 300 nM preincubated for 6 hrs followed FBS-stimulation and measured after 0.25 to 2 hrs by immunoblotting analysis. In kind it is functional, cell-based. The following applies: time hrs <=8.
For test [12], the target named is Mitogen-activated protein kinase; ERK1/ERK2 (Homo sapiens) (UniProt P27361+P28482). Description: Inhibition of phosphorylation of Erk1/2 in human MDA-MB-231 cells at 300 nM preincubated for 6 hrs followed FBS-stimulation and measured after 0.25 to 2 hrs by immunoblotting analysis. In kind it is cell-based. To be noted: time hrs <=8.
In test [13] the test system is MDA-MB-231. Briefly: Effect on Erk1/2 regulation in human MDA-MB-231 cells at 300 nM preincubated for 6 hrs followed FBS-stimulation and measured after 0.25 to 2 hrs by immunoblotting analysis. The class given is functional, cell-based. To be noted: time hrs <=8.
Test [14] addresses Serine/threonine-protein kinase AKT (Homo sapiens) (UniProt P31751+Q9Y243+P31749). Briefly: Inhibition of phosphorylation of Akt at S473 residue in human MDA-MB-231 cells at 300 nM preincubated for 6 hrs followed FBS-stimulation and measured after 0.25 to 2 hrs by immunoblotting analysis. The following applies: time hrs <=8. The class given is cell-based.
Test [15] relates to MDA-MB-231. Briefly: Effect on Akt regulation in human MDA-MB-231 cells at 300 nM preincubated for 6 hrs followed FBS-stimulation and measured after 0.25 to 2 hrs by immunoblotting analysis. In kind it is functional, cell-based. To be noted: time hrs <=8.
Test [16] concerns MDA-MB-231. Briefly: Cytotoxicity against human MDA-MB-231 cells assessed as reduction in cell viability at 0.03 to 3 uM after 48 hrs in presence of GW9662 by SRB assay. In kind it is functional, cell-based. To be noted: dose microM 0.03-3, time 48.0 hrs.
In test [17] the test system is MDA-MB-453. Briefly: Cytotoxicity against human MDA-MB-453 cells assessed as reduction in cell viability at 0.03 to 3 uM after 48 hrs in presence of GW9662 by SRB assay. In kind it is functional, cell-based. To be noted: dose microM 0.03-3, time 48.0 hrs.
In test [18] the test system is A673. Briefly: Antiproliferative activity against human A673 cells assessed as reduction in cell viability after 48 hrs by SRB assay. In kind it is functional, cell-based.
Test [19] deals with MDA-MB-231. Briefly: Cytotoxicity against CRISPR/Cas9-mediated HSD17B11 knock-out human MDA-MB-231 cells at 1 uM incubated for 2 weeks. In kind it is functional, cell-based. The method, boiled down:
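Doxycycline-inducible Cas9 MDA-MB-231 cells were transduced with the pooled Brunello sgRNA lentiviral library (0.005 μg/mL polybrene, 5 h), then selected in 1 μg/mL puromycin for 72 h. Cas9 was induced with 50 ng/mL doxycycline for 48 h. Cells were treated with 1 μM for 14 days, refreshing medium and compound every 3–4 days, and recovered 2 days before sgRNA sequencing. Enrichment was compared with input and vehicle.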

Test [20] deals with MDA-MB-231. Description: Cytotoxicity against HSD17B11 siRNA knock-out human MDA-MB-231 cells assessed as reduction in cell viability at 300 nM incubated for 48 hrs by SRB assay. The class given is functional, cell-based. The method, boiled down:
(§2)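 MDA-MB-231 cells were reverse-transfected with HSD17B11 siRNA (12.5 nM final, 0.025% RNAiMAX, antibiotic-free medium) or mock for 48 h. Cells were then replated, allowed to attach for 4–6 h, and treated for 48 h. Read-out was SRB viability and TGI, n = 3. Knockdown vs mock was compared by paired two-tailed t-test.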

The nature of test [21]: Ratio of TGI for cytotoxicity against HSD17B11 siRNA knock-out human MDA-MB-231 cells to TGI for cytotoxicity against human MDA-MB-231 cells. The class given is functional. The method, boiled down:
as §2

Test [22] concerns BT-549. Briefly: Cytotoxicity against human BT-549 cells over expressing HSD17B11 assessed as reduction in cell viability at 1 to 10 uM by SRB assay. The following applies: dose microM 1-10. In kind it is functional, cell-based. The method, boiled down:
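BT-549 cells were transfected with a plasmid expressing HSD17B11-GFP from a constitutive CMV promoter, with mock-transfected cells as control. Overexpression was confirmed by immunoblot, and sensitivity was measured by SRB assay.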

For test [23], the system named is RD. Description: Antiproliferative activity against human RDES cells assessed as reduction in cell viability after 48 hrs by SRB assay. In kind it is functional, cell-based.
The test system of test [24] is MDA-MB-231. Briefly: Cytotoxicity against human MDA-MB-231 cells assessed as reduction in cell viability at 0.03 to 3 uM after 48 hrs by SRB assay. To be noted: dose microM 0.03-3, time 48.0 hrs. In kind it is functional, cell-based.
Test [25] deals with MDA-MB-453. Briefly: Cytotoxicity against human MDA-MB-453 cells assessed as reduction in cell viability at 0.03 to 3 uM after 48 hrs by SRB assay. In kind it is functional, cell-based. The following applies: dose microM 0.03-3, time 48.0 hrs.

Chain of Ribosomal protein S6 kinase beta-1 (Homo sapiens) (P23443 whole entry, looked up): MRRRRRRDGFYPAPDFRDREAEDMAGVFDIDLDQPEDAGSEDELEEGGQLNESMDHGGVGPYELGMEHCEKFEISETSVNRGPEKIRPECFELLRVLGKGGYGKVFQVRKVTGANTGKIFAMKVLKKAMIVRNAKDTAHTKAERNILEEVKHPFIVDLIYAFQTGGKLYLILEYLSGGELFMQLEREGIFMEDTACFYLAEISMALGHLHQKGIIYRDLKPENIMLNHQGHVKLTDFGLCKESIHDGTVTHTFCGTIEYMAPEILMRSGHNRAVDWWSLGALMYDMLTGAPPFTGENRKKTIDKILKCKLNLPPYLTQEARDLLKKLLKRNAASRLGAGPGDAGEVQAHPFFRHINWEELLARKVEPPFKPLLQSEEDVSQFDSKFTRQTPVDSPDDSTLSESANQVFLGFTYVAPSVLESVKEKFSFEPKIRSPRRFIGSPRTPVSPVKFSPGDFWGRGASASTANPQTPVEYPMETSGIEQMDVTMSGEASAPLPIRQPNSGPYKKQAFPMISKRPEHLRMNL
Chain of Serine/threonine-protein kinase AKT (Homo sapiens) (P31749 whole entry, looked up): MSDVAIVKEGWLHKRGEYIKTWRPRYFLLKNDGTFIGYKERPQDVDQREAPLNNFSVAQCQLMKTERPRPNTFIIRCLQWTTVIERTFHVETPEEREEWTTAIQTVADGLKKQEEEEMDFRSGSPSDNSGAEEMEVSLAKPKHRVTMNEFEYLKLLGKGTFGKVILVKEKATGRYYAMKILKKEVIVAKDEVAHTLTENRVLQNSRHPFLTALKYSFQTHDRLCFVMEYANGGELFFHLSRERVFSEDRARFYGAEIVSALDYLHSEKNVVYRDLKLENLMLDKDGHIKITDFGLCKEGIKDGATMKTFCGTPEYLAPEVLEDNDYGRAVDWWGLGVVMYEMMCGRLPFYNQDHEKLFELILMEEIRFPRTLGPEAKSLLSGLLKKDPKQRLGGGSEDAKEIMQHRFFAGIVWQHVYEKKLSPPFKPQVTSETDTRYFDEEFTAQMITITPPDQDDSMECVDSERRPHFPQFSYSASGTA
Chain of Serine/threonine-protein kinase AKT (Homo sapiens) (P31751 whole entry, looked up): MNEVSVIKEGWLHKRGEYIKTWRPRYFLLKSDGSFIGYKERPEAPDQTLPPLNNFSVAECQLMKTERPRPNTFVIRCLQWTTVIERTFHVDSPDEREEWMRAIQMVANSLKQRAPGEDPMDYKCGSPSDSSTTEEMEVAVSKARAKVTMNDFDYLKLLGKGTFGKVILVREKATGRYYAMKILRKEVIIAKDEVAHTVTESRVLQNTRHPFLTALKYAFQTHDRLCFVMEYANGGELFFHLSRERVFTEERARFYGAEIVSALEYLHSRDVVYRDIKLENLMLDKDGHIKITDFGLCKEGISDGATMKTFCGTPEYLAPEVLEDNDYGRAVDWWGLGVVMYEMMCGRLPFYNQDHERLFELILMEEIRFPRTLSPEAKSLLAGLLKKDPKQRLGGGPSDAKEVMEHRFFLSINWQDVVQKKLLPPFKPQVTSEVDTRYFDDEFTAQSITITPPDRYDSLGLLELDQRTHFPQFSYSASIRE
Chain of Serine/threonine-protein kinase AKT (Homo sapiens) (Q9Y243 whole entry, looked up): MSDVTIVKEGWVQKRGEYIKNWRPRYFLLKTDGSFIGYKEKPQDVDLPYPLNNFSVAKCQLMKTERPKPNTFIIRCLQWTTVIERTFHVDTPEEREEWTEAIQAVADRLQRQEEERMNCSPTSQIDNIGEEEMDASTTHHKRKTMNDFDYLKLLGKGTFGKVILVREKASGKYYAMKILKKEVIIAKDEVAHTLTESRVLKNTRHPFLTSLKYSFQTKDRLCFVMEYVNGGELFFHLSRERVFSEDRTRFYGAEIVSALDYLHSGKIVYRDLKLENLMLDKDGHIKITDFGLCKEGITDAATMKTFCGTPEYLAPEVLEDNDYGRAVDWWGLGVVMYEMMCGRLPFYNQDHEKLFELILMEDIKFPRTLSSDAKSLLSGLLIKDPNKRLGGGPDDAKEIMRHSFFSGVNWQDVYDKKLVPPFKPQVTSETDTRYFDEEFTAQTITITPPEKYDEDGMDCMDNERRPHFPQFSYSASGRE
Chain of Mitogen-activated protein kinase; ERK1/ERK2 (Homo sapiens) (P27361 whole entry, looked up): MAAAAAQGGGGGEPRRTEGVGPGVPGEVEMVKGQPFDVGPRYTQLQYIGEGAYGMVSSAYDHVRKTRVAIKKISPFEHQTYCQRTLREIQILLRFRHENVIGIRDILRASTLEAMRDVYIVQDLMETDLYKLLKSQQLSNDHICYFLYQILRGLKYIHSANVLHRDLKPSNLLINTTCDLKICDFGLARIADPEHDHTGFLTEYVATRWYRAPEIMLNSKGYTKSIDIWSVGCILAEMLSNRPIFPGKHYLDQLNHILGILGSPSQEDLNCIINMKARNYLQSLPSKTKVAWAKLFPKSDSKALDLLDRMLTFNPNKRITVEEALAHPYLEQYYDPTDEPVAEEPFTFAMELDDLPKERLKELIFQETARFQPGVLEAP
Chain of Mitogen-activated protein kinase; ERK1/ERK2 (Homo sapiens) (P28482 whole entry, looked up): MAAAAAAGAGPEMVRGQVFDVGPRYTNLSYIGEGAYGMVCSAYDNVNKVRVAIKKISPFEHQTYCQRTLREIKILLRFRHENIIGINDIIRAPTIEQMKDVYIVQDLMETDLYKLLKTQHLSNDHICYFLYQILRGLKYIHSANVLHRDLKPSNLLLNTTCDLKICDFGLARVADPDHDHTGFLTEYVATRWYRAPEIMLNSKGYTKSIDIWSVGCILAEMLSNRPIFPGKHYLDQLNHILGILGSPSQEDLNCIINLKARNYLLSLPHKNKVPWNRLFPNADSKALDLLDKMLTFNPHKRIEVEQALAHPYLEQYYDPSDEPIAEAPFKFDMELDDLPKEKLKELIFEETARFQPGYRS

As for `C=CCCCCCC(O)/C=C/C#CC#CC(O)CC` (mixture of isomers), the figures for the concentration for total growth inhibition (TGI) in test [1] and in test [2] were 4.3 µM and above 5 µM, respectively.

On to `C=C[C@@H](O)C#CC#C[C@@H](O)/C=C\CCCCCCC` [FALCARINDIOL], for which the TGI (commonly the concentration at which net growth stops) in test [1] turned out to be 6 µM; in test [2], 9 µM. Besides, the Selectivity Index in test [3] came to 1.5.

For `C=CCCCCC/C=C\CC#CC#CC(O)C=C` (mixture of isomers), the result in test [4], in test [5], in test [6], in [16], in test [17] and in test [18] was Active. For the same compound, in [23], the outcome was Active. For the same compound, the outcome in test [7], in [8], in [9], in test [11], in test [13] and in test [15] was inactive. Besides, the result in [19], in test [20] and in test [22] was inactive. Also, the inhibition entry in test [10], in test [12] and in test [14] was “inactive” throughout. For the same compound, the Ratio in test [21] was determined as 1.7.

Regarding `C=C[C@@H](O)C#CC#CC/C=C\CCCCCCC`, the figures for the concentration for total growth inhibition (TGI) in test [1] and in [2] were 6 µM and 9 µM, respectively. For the same compound, the Selectivity Index in [3] amounted to 1.5.

For `C=CCCC/C=C\CC#CC#CC(O)C=C` (mixture of isomers), the TGI was 0.49 µM in [1] and 2.4 µM in test [2]. The Selectivity Index in test [3] turned out to be 4.9.

Consider `CN(CCOc1ccc(CC2SC(=O)NC2=O)cc1)c1ccccn1` (stereo not given), for which the outcome in [24] and in [25] was inactive.

As to `C=CCCCCC(O)/C=C/C#CC#CC(O)CC` (mixture of isomers), the TGI in [1] is 4.8 µM; in [2], above 10 µM.
